Measured values published in article PMC5851871 (Bioorganic & medicinal chemistry letters, 2018).

Tests used:
thrombin [1] = target: T1, thrombin (Homo sapiens, UniProt P00734); experiment: Michaelis-Menten kinetics of Spectrozyme TH hydrolysis; format: biochemical; conditions: Michaelis-Menten kinetic studies
Summary of the method: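 Thrombin hydrolysis of Spectrozyme TH, a chromogenic substrate, was read spectrophotometrically at pH 7.4 and 25 °C. The substrate was varied at several test compound levels up to 40 μM. VMAX and KM were taken from Michaelis-Menten analysis to assign the inhibition mechanism.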

[2] = system: recombinant thrombin mutants (exosite 2 Ala replacements); experiment: Inhibition of recombinant exosite 2 alanine mutant versus wild-type thrombins; format: biochemical; conditions: 11 single Ala mutants of exosite 2, Spectrozyme TH, pH 7.4, 25 °C
[3] = target: thrombin cleavage of human fibrinogen (Homo sapiens, UniProt P00734); experiment: PAGE densitometry of thrombin cleavage of fibrinogen; format: biochemical; conditions: for Maximal inhibition of fibrinogen cleavage (ΔY against fibrinogen): saturating inhibitor, 4.7 μM fibrinogen, 6 nM thrombin, pH 7.4, 25 °C
Summary of the method: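 Thrombin (6 nM) cleaved human fibrinogen (4.7 μM) with test compound at 0 to 150 μM. Fibrinogen cleavage was monitored by polyacrylamide gel electrophoresis.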

thrombin [4] = target: T1, thrombin; experiment: Thrombin inhibition, chromogenic substrate hydrolysis assay; format: biochemical; conditions: 20 mM Tris-HCl pH 7.4, 25 mM CaCl2, 100 mM NaCl, 0.1% PEG 8000, 25 °C, ± 1 S.E.
thrombin [5] = target: T1, thrombin; conditions: inhibition of human thrombin by peptides; cited from earlier work

Compound	Mechanism of inhibition (thrombin [1])	IC50 of mutant versus wild-type thrombin [2]	Maximal inhibition of fibrinogen cleavage (ΔY against fibrinogen) [3]	Fibrinogen cleavage continuing at saturating inhibitor ([3]; saturating levels of inhibitor)	ΔY (efficacy of inhibition) (thrombin [4])	IC50 (thrombin [5]) [µM]
CCOC(=O)c1c(C)oc2cc(OCc3ccccc3)c(OCc3oc4cc(OCC5CCCCC5)c(OS(=O)(=O)[O-])cc4c3C(=O)OCC)cc12.[Na+] [2i]	mixed inhibition	potency changed significantly for several mutants including Arg165Ala, Lys169Ala, Arg175Ala, Arg233Ala and Lys236Ala	greater than 90%	–	–	–
CCOC(=O)c1c(C)oc2cc(OCCc3ccccc3)c(OCc3oc4cc(OC)c(OS(=O)(=O)[O-])cc4c3C(=O)OCC)cc12.[Na+] [2c]	noncompetitive inhibitor	virtually no difference in IC50 between wild-type and mutant thrombin except for Arg233Ala and Lys235Ala proteins	about 70±8%	approximately 30%	–	–
CCOC(=O)c1c(C)oc2cc(OCC3CCCCC3)c(OCc3oc4cc(OCC5CCCCC5)c(OS(=O)(=O)[O-])cc4c3C(=O)OCC)cc12.[Na+] [2h]	–	–	–	–	~ 90%	–
Fibrinogen peptide (410 – 427): allosteric peptide inhibitor of thrombin, literature value from ref 18	–	–	–	–	–	130
